Residue numbers refer to the chain shown, from its start. Calls of active or inactive are those of the source. No cut-off for these calls is given here.
Tests used:
[1] = biological target: T1, Serine/threonine-protein kinase Nek2 (Homo sapiens, UniProt P51955); experiment: Inhibition of human Nek2 in using [gamma-32P] ATP
T1 sequence (P51955 whole entry): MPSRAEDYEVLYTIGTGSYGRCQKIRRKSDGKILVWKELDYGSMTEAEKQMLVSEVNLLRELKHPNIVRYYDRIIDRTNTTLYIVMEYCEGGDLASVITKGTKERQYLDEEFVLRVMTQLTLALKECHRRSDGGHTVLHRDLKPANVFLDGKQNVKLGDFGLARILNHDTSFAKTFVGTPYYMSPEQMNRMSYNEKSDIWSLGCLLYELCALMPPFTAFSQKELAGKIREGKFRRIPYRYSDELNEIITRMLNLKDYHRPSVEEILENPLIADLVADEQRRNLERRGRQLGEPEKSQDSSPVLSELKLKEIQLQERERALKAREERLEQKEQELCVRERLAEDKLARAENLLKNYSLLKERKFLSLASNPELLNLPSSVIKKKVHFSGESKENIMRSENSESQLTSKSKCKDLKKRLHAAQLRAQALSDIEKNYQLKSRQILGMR

[2] = biological target: Cyclin-dependent kinase 1/cyclin B1 (Homo sapiens, UniProt P06493); experiment: Inhibition of human Cdk1/cyclinB using histone H1 as a substrate and [gamma-32P]ATP; format: protein-complex assay
Homo sapiens = species on record: Homo sapiens; experiment: Ratio of IC50 for human Nek2 to IC50 for human Cdk1/cyclinB
Procedure, shortened: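 Nek2 (WT kinase domain, 15 nM) pre-incubated with inhibitor for 30 min at room temperature in HEPES pH 7.5, MgCl2, EDTA, BSA with 100 μM ATP and 3% DMSO. β-casein and [γ-32P]ATP were then added for a 30-min reaction. Cdk1/cyclin B (2 nM) was run the same way but with 38 μM ATP and histone H1 as substrate. Phosphorylation was read from nitrocellulose spots. IC50s are means of three determinations.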

A549 [3] = experiment: Antimitotic activity in monastrol-arrested human A549 cells assessed as cells that exit mitosis arrest at 5 uM after 45 mins by immunofluorescence microscopic analysis; format: functional
[4] = biological target: T2, Serine/threonine-protein kinase Nek2 (Homo sapiens) (UniProt P51955); experiment: Inhibition of human Nek2 at 5 uM using [gamma-32P] ATP
T2 sequence (whole entry): T1 sequence (P51955 whole entry)

[5] = biological target: Serine/threonine-protein kinase Nek2 (Homo sapiens, UniProt P51955, C22V); experiment: Inhibition of human Nek2 C22V mutant using [gamma-32P] ATP
[6] = biological target: T2, Serine/threonine-protein kinase Nek2 (Homo sapiens); experiment: Induction of alkylation at Cys22 position of wild type human Nek2 kinase domain amino acid 1-271 at 500 nM by electrospray mass spectrometric analysis
Procedure, shortened: (§1)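 WT or C22V Nek2 kinase domain (50 nM) incubated with 500 nM inhibitor in PBS pH 7.4, 5% DMSO, 5 h at room temperature. Acidified to pH 3 with HCl, then LC-MS on a C18 protein column with acetonitrile/formic acid gradient and ESI detection. Spectra deconvoluted to single masses of protein and adducts.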

[7] = system: T3, Serine/threonine-protein kinase Nek2 (Homo sapiens), P51955 [C22V]; experiment: Induction of alkylation at Cys22 position of human Nek2 C22V mutant kinase domain amino acid 1-271 at 500 nM by electrospray mass spectrometric analysis; procedure, shortened: as §1
T3 sequence (whole entry): T1 sequence (P51955 whole entry) with C22V

A549 [8] = experiment: Induction of deffect in bipolar spindle assembly in human A549 cells at 5 uM after 30 mins in presence of Cdk1 inhibitor 19; format: functional, cell-based
Procedure, shortened: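 A549 cells on poly-lysine coverslips grown 24 h, held in late G2 with 5 μM 19 for 20 h, then given 5 μM test compound plus 5 μM 19 for 30 min. Washed twice into compound-free media, then 10 μM MG132 for 1 h. Fixed and immunostained for spindles and chromosomes. Bipolar spindles quantified in >160 cells/condition, mean ± SD of 3 experiments.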

A549 [9] = experiment: Effect on chromosome congression in human A549 cells at 5 uM after 30 mins in presence of Cdk1 inhibitor 19; format: functional, cell-based
A549 [10] = experiment: Reduction in total number of mitotic cells in human A549 cells at 5 uM after 30 mins in presence of Cdk1 inhibitor 19; format: functional, cell-based

Cyclin-dependent kinase 1/cyclin B1, sequence (P06493 whole entry): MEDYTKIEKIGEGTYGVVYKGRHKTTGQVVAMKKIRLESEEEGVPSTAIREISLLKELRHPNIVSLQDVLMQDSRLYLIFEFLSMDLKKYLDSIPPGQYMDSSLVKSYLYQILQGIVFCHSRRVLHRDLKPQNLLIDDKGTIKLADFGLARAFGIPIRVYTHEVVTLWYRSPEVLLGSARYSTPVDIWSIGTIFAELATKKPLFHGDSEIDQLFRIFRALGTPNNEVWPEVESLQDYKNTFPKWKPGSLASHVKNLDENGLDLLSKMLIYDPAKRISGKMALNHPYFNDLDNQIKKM
Cyclin-dependent kinase 1/cyclin B1, sequence (P14635 whole entry, further chain): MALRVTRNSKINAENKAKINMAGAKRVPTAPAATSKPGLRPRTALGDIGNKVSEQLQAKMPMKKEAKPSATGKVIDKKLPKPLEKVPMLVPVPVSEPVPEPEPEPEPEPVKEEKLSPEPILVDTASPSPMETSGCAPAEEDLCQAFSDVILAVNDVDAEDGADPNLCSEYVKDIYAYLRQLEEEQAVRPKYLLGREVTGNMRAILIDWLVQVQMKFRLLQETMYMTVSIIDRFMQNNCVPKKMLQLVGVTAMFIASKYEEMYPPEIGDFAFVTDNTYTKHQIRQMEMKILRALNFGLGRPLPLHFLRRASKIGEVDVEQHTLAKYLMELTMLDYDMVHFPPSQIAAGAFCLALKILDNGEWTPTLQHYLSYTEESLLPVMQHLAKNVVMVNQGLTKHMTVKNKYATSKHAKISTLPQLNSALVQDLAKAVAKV
Serine/threonine-protein kinase Nek2 (Homo sapiens, UniProt P51955, C22V), sequence (P51955 whole entry C22V, the tested form may be a part): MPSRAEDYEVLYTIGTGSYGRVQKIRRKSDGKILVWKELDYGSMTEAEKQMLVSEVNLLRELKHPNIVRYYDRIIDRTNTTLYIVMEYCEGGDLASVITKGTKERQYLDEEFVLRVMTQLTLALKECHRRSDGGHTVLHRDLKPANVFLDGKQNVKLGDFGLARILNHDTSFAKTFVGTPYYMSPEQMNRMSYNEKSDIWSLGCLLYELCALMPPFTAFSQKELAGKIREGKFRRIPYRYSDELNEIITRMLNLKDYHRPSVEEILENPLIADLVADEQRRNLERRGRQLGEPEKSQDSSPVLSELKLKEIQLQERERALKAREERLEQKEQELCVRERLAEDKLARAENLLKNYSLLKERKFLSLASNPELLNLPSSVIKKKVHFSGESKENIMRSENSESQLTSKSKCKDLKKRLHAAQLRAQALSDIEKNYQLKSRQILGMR

SMILES | IC50 [1] [µM] | IC50 [2] [µM] | Activity (A549 [3]) [%] | other results
C#CC(=O)Nc1ccc2c(c1)/C(=C/c1[nH]cnc1C)C(=O)N2 | 0.39 | < 0.001 | 99 | Ratio IC50 (Homo sapiens): 400
CCc1nc(C)c(/C=C2\C(=O)Nc3ccc(C(=O)CCl)cc32)[nH]1 | 0.13 | 2.5 | 50 | 
CCc1nc(C)c(/C=C2\C(=O)Nc3ccc(C(C)=O)cc32)[nH]1 | > 20 | 3.6 | 27 | 
C#CC(=O)Nc1ccc2c(c1)/C(=C/c1ccc[nH]1)C(=O)N2 | 0.92 | 0.09 | 78 | inhibition [4]: 80%; IC50 [5]: 20 µM; Activity [6]: Active; Activity [7]: inactive
O=C1Nc2ccc(C(=O)CCl)cc2/C1=C/c1ccc[nH]1 | < 0.006 | 0.01 | 98 | inhibition [4]: 80%; IC50 [5]: 14 µM; Activity [6]: Active; Activity [7]: inactive
C#CC(=O)Nc1ccc2c(c1)/C(=C/c1cnc[nH]1)C(=O)N2 | 0.62 | < 0.001 | 80 | 
C#CC(=O)Nc1ccc2c(c1)/C(=C/c1[nH]c(CC)nc1C)C(=O)N2C | > 20 | > 20 | 0 | 
Cc1nc[nH]c1/C=C1\C(=O)Nc2ccc(C(=O)CCl)cc21 | 0.02 | < 0.001 | 100 | 
C#CC(=O)Nc1ccc2c(c1)/C(=C/c1[nH]c(CC)nc1C)C(=O)N2 |  | > 20 |  | Activity (A549 [8]): inactive; Activity (A549 [9]): inactive; Activity (A549 [10]): inactive
O=C1Nc2ccc(C(=O)CCl)cc2/C1=C/c1cnc[nH]1 | 0.06 | < 0.001 | 92 | 
CC#CC(=O)Nc1ccc2c(c1)/C(=C/c1[nH]c(CC)nc1C)C(=O)N2 |  | > 20 | 33 | 
CCc1nc(C)c(/C=C2\C(=O)N(C)c3ccc(C(=O)CCl)cc32)[nH]1.Cl |  |  | 0.9 | 
C=CC(=O)Nc1ccc2c(c1)/C(=C/c1ccc[nH]1)C(=O)N2 |  |  |  | inhibition [4]: inactive
